Source: ChEMBL document CHEMBL1155793, “Phenyl phosphotriester derivatives of AZT: variations upon the SATE moiety” (Bioorg Med Chem, 2008)
pEC50: −log10 of the molar value. Values after ≈ are worked out from the molar mass of the structure shown.

How the values were obtained:
[1] = system: Human immunodeficiency virus 1; assay: Antiviral activity against HIV1 infected human MT4 cells; format: functional, organism-based; conditions: Human immunodeficiency virus 1, MT4
[2] = Cytotoxicity against human CEM-SS cells; format: cell-based
[3] = Chemical stability in RPMI1640 medium at pH 7.5; format: physicochemical
How it was run: (§1)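 Compound at an initial 50 µM was incubated in water (pH 6.8) or RPMI 1640 (pH 7.5). Samples were analysed by on-line ISRP-cleaning HPLC: TEAA 20 mM pH 6.9 wash, then 0–80% acetonitrile gradient, UV 267 nm. Products were identified by HPLC/MS or co-injection. Half-lives came from pseudo-first-order mono- or polyexponential fits of peak areas. Mean of two experiments.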

[4] = Chemical stability in water at pH 6.8; format: physicochemical; how it was run: as §1
[5] = system: Human immunodeficiency virus 1; assay: Antiviral activity against HIV1 infected human CEM-SS cells; format: functional, organism-based; conditions: Human immunodeficiency virus 1, CEM-SS
[6] = Stability in human CEM-SS cell culture medium; format: ADME, cell-based
How it was run: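 Compound at an initial 50 µM was incubated in culture medium of 90% RPMI 1640 plus 10% fetal calf serum, heat-inactivated 30 min at 56 °C. Analysis was by on-line ISRP-cleaning HPLC (0–80% acetonitrile in 20 mM TEAA pH 6.9, 267 nm) with HPLC/MS or co-injection identification. Half-lives came from pseudo-first-order exponential fits. Mean of three experiments.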

[7] = system: Human immunodeficiency virus 1; assay: Antiviral activity against HIV1 infected human thymidine kinase-deficient CEM cells; format: functional, organism-based; conditions: Human immunodeficiency virus 1, CCRF-CEM
[8] = Cytotoxicity against human thymidine kinase-deficient CEM cells; format: cell-based, CCRF-CEM
[9] = Cytotoxicity against human MT4 cells; format: cell-based
[10] = Stability in human CEM-SS cell extracts; format: ADME, cell-based
How it was run: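 CEM-SS cell extracts were incubated with compound at an initial 50 µM. Samples were analysed by on-line ISRP-cleaning HPLC (0–80% acetonitrile gradient in 20 mM TEAA pH 6.9, detection 267 nm), with metabolites identified by HPLC/MS or co-injection. Half-lives came from pseudo-first-order mono- or polyexponential regression. Mean of three experiments.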

[11] = Lipophilicity, log P of the compound; format: physicochemical; conditions: octanol/water
How it was run: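 Log P values were calculated with software, not measured experimentally.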

[12] = Aqueous solubility of the compound; format: physicochemical

Row | Compound | pEC50 [1] | CC50 [2] [µM] | half-life [3] [h] | half-life [4] [h] | pEC50 [5] | half-life [6] [h] | pEC50 [7] | CC50 [8] [µM] | CC50 [9] [µM] | half-life [10] [h] | logP ([11]; read-out: logP) | solubility [12] [µg/mL] | logP [11]
1 | Cc1cn([C@H]2C[C@H](N=[N+]=[N-])[C@@H](COP(=O)(OCCSC(=O)[C@@H](N)C(C)C)Oc3ccccc3)O2)c(=O)[nH]c1=O (stereo partly specified) | 8.40 | > 120 | < 0.0167 | 1820 | 9.00 | < 0.0167 | 4.09 | > 120 | > 120 | < 0.0167 | 2 |  | 
2 | Cc1cn([C@H]2C[C@H](N=[N+]=[N-])[C@@H](COP(=O)(OCCSC(=O)C(C)(C)CO)Oc3ccccc3)O2)c(=O)[nH]c1=O (stereo partly specified) | 7.52 | > 130 |  |  | 8.22 | 331 | 5.41 | > 130 | > 130 | 14.8 | 2 | 6640 (≈ 11.4 mM) | 
3 | Cc1cn([C@H]2C[C@H](N=[N+]=[N-])[C@@H](COP(=O)(OCCSC(=O)C(C)(CO)CO)Oc3ccccc3)O2)c(=O)[nH]c1=O (stereo partly specified) | 7.13 | > 150 |  |  | 7.92 | 211 | < 4.00 | > 150 | > 150 | 178 | 2 | 60600 (≈ 101 mM) | 
4 | Cc1cn([C@H]2C[C@H](N=[N+]=[N-])[C@@H](COP(=O)(OCCSC(=O)C(C)(C)C)Oc3ccccc3)O2)c(=O)[nH]c1=O (stereo partly specified) | 6.09 | > 10 |  |  | 7.82 | 607 | 6.35 | > 10 | > 10 | 1.5 |  | 57 (≈ 0.1 mM) | 2
5 | Cc1cn([C@H]2C[C@H](N=[N+]=[N-])[C@@H](COP(=O)(OCCSC(=O)C(C)(C)NC(=O)OC(C)(C)C)Oc3ccccc3)O2)c(=O)[nH]c1=O (stereo partly specified) |  |  | > 288 | > 480 |  | 338 |  |  |  | 40.8 |  |  | 
6 | Cc1cn([C@H]2C[C@H](N=[N+]=[N-])[C@@H](COP(=O)(OCCSC(=O)[C@@H](NC(=O)OC(C)(C)C)C(C)C)Oc3ccccc3)O2)c(=O)[nH]c1=O (stereo partly specified) |  |  | > 216 | > 960 |  | 197 |  |  |  | 106 |  |  | 
7 | Cc1cn([C@H]2C[C@H](N=[N+]=[N-])[C@@H](COP(=O)(OCCSC(=O)C(C)(C)N)Oc3ccccc3)O2)c(=O)[nH]c1=O (stereo partly specified) | 7.27 | > 120 | 0.1 | > 144 | 8.05 | < 0.0167 | 4.05 | > 120 | > 120 | 0.133 | 2 |  | 
8 | Cc1cn([C@H]2C[C@H](N=[N+]=[N-])[C@@H](CO)O2)c(=O)[nH]c1=O [ZIDOVUDINE] | 7.82 | > 100 |  |  | 8.52 |  | < 4.00 | > 100 | > 100 |  |  |  | 
